From PMC6235520 (Science Advances, 2018)
Where “and” joins values, the source holds several entries; their conditions need not be identical. Identical values can stand only once. Like-named read-outs stand apart in the source and are kept apart here. Each block holds one compound with its values, some of them ahead of it.

What was measured:
human KCNQ1 = human KCNQ1 (Homo sapiens, UniProt P51787); assay: Two-electrode voltage clamp of KCNQ1 expressed in Xenopus laevis oocytes; assay type: cell-based; settings: for negative shift in the voltage dependence of KCNQ1 activation: 100 μM compound; for effect on KCNQ1 gating kinetics (activation and deactivation rates): MTX 30 µM, CPT1 100 µM
KCNQ1-R243A = assay: Two-electrode voltage clamp of KCNQ1-R243A mutant in Xenopus oocytes; assay type: cell-based, human; settings: MTX 10 μM; CPT1 100 µM
In short: (§1)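 Mutant channels were made by site-directed mutagenesis and expressed from human cRNA (α-subunit 10 ng per oocyte) in stage V–VI oocytes for 2–5 days at 16°C. Room-temperature TEVC used a pH 7.6 Hepes-buffered bath with 4 mM KCl. Compound was perfused for 3 min, then currents were recorded at −80 to +40 mV in 20-mV steps. Fold current augmentation was plotted against voltage.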

KCNQ1-R243A/KCNE1 = assay: Two-electrode voltage clamp of KCNQ1-R243A/KCNE1 in Xenopus oocytes; assay type: cell-based, human; settings: MTX 10 μM; CPT1 100 µM
In short: as §1

KCNQ1-KCNE1 = KCNQ1-KCNE1 (Homo sapiens, UniProt P51787); assay: Two-electrode voltage clamp of KCNQ1-KCNE1 in Xenopus oocytes; assay type: cell-based
KCNQ1-KCNE3 = assay: Two-electrode voltage clamp of KCNQ1-KCNE3 in Xenopus oocytes; assay type: cell-based, human; settings: 30 μM, across the voltage range studied
In short: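 Human KCNQ1 and KCNE3 cRNAs were injected into defolliculated stage V–VI oocytes (α-subunit cRNA 10 ng total per oocyte) and held 2–5 days at 16°C in Barth's with penicillin/streptomycin. Room-temperature TEVC used bath 96 mM NaCl, 4 mM KCl, 1 mM MgCl2, 1 mM CaCl2, 10 mM Hepes pH 7.6. Test compound was perfused 3 min at 1 ml/min. Prepulses were −80 to +40 mV in 20-mV steps, with tails at −30 mV; n = 8.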

KCNQ1-KCNE4 = assay: Two-electrode voltage clamp of KCNQ1-KCNE4 in Xenopus oocytes; assay type: cell-based, human; settings: 30 μM
In short: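 Oocytes (stage V–VI, defolliculated) were co-injected with human KCNQ1 and KCNE4 cRNAs (α-subunit 10 ng total) and kept 2–5 days at 16°C. TEVC was run at room temperature in 4 mM KCl/96 mM NaCl Hepes bath, pH 7.6, after 3-min gravity perfusion of 30 μM test compound. Raw tail currents at −30 mV followed prepulses from −80 to +40 mV; n = 5.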

KCNQ2-R213A/KCNQ3 = assay: Two-electrode voltage clamp of KCNQ2-R213A/KCNQ3 in Xenopus oocytes; assay type: cell-based, human; settings: at a given voltage
KCNQ2/KCNQ3-R242A = assay: Two-electrode voltage clamp of KCNQ2/KCNQ3-R242A in Xenopus oocytes; assay type: cell-based, human; settings: compared with KCNQ2-R213A/KCNQ3 and wild type
KCNQ2-R213A/KCNQ3-R242A = assay: Two-electrode voltage clamp of KCNQ2-R213A/KCNQ3-R242A; assay type: cell-based, human
KCNQ2/3 channels = settings: cited from earlier work
BK = settings: cited from earlier work
KCNQ1 = settings: cited from earlier work
[1] = rats fed Mallotus philippensis extract; cited from earlier work
[2] = cited from earlier work
hERG = settings: cited from earlier work
[3] = Pharmacokinetics in rats fed Mallotus philippensis extract; settings: equates to 2 μg/ml

KCNQ1-KCNE1, sequence (P51787 whole entry): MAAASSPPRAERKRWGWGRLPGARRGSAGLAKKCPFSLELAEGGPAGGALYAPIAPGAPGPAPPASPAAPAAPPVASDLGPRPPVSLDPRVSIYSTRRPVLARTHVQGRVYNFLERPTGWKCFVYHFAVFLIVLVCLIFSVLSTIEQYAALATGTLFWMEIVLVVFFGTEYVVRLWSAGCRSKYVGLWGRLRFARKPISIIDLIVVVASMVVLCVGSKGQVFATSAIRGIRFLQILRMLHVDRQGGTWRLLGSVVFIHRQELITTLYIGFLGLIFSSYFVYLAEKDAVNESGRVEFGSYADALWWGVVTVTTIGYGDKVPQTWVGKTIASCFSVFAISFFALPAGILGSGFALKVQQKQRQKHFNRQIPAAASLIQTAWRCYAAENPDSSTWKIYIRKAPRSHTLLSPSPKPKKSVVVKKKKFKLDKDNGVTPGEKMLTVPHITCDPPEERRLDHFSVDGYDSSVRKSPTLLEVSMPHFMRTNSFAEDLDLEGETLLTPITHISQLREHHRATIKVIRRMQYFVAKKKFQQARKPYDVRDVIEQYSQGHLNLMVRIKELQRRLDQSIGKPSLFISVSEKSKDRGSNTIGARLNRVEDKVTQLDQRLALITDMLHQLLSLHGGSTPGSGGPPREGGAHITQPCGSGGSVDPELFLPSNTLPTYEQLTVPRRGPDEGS
human KCNQ1, sequence (P51787 whole entry): as the sequence (P51787 whole entry) above

EC50 (human KCNQ1): 0.1 µM
negative shift in the voltage dependence of KCNQ1 activation (human KCNQ1): −5 mV
potency on KCNQ1 relative to MTX (human KCNQ1; CPT1 versus MTX): 100 fold
KCNQ1 current fold increase (human KCNQ1; at −60 mV, 100 μM): 2.7 fold
SMILES: CCC1=C(O)C(=O)CC1 [CPT1, 3-ethyl-2-hydroxy-2-cyclopenten-1-one]
effect on KCNQ1 gating kinetics (activation and deactivation rates) (human KCNQ1): statistically significant speeding of activation and slowing of deactivation
sensitivity of KCNQ1-R243A to compound (KCNQ1-R243A): eliminated
sensitivity of KCNQ1-R243A/KCNE1 complexes to compound (KCNQ1-R243A/KCNE1): eliminated

SMILES: CC(=O)c1c(O)c(C)c(O)c(Cc2c(O)c3c(c(C(=O)/C=C/c4ccccc4)c2O)OC(C)(C)C=C3)c1O [MTX, mallotoxin]
shift in KCNQ1 activation voltage dependence (human KCNQ1; 30 μM MTX): −27 mV
effect on KCNQ1 current in presence of UCL2077 (human KCNQ1; 30 μM MTX, UCL2077 10 μM, hyperpolarized voltages): still augmented
rescue of KCNQ1 from inhibition by UCL2077 (human KCNQ1; 30 μM MTX, UCL2077 10 μM, positive voltages): ineffective
negative shift in the voltage dependence of KCNQ1 activation (human KCNQ1): −27 mV
MTX effects on KCNQ1 in high extracellular K+ (human KCNQ1; 50 mM extracellular K+, 10 µM MTX): preserved
EC50 (human KCNQ1; EC50 (dose response) for the ΔV0.5 activation of KCNQ1): 9.4 ± 0.1 µM
EC50 (human KCNQ1; KCNQ1 activation EC50, at −40 mV): 9.9 µM and 10 µM
effect on KCNQ1 gating kinetics (activation and deactivation rates) (human KCNQ1): speeded KCNQ1 activation and slowed its deactivation
KCNQ1 current fold increase (human KCNQ1; at −40 mV, 30 μM): 5.4 fold
EC50 (KCNQ1-KCNE1): 27.9 ± 0.3 µM
shift of V0.5 of activation of KCNQ1-KCNE1 (KCNQ1-KCNE1; 30 μM MTX): −45 mV
effect on KCNQ1-KCNE1 currents (KCNQ1-KCNE1; 30 μM, across the voltage range tested): strongly augmented
effect on KCNQ1-KCNE3 channels (KCNQ1-KCNE3): moderately inhibited
effect on KCNQ1-KCNE4 activity (KCNQ1-KCNE4): minor augmentation
sensitivity of KCNQ1-R243A to compound (KCNQ1-R243A): completely insensitive
sensitivity of KCNQ1-R243A/KCNE1 complexes to compound (KCNQ1-R243A/KCNE1): completely insensitive
MTX-induced shift in the V0.5 of activation versus wild-type KCNQ2/3 (KCNQ2-R213A/KCNQ3): slightly greater
efficacy of MTX on KCNQ2/KCNQ3-R242A channels (KCNQ2/KCNQ3-R242A): even more efficacious
sensitivity of RA-RA KCNQ2/3 channels to MTX (KCNQ2-R213A/KCNQ3-R242A): insensitive
effect on KCNQ2/3 channels (KCNQ2/3 channels): activates
effect on BK potassium channel (BK): activate
effect on KCNQ1 potassium channel (KCNQ1): activate
oral bioavailability [1]: > 20%
plasma concentrations [1]: > 2000 ng/mL
toxicity [2]: toxic in large doses
effect on hERG potassium channel (hERG): activate
plasma level converted to molar concentration [3]: 4 µM
